Data from ChEMBL document CHEMBL4145639, “Cytochalasans Produced by the Coculture of Aspergillus flavipes and Chaetomium globosum” (J Nat Prod, 2018).
Active and inactive are the calls of the source. No cut-off for these calls is given here.

Experiments:
[1] = test system: Staphylococcus aureus; test: Antimicrobial activity against Staphylococcus aureus by agar well diffusion method; type: functional, organism-based
Outline: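 Agar-well diffusion against S. aureus (Gram-positive) and a Gram-negative organism the paper calls C. bacillus. Cefotaxime sodium and tetracycline served as positive controls, with solvent DMSO as the negative control.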

[2] = test system: Murine T-cell line; test: Immunomodulatory activity in Kunming mouse T cells assessed as inhibition of ConA-induced cell proliferation at 40 uM after 48 hrs by MTT assay; type: functional, cell-based
Outline: (§1)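 Splenocytes came from three male KM mice (25 g), seeded at 5 × 10^5 cells/well. Stimulation was 5 μg/mL ConA (T cells) or 10 μg/mL LPS (B cells), with compounds in DMSO at final 40 μM. After 48 h culture, MTT was read at 570 nm. Stimulated and unstimulated controls set baseline proliferation.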

[3] = test system: Escherichia coli; test: Antimicrobial activity against Escherichia coli by agar well diffusion method
[4] = test system: B-cell line; test: Immunomodulatory activity in Kunming mouse B cells assessed as inhibition of LPS-induced cell proliferation at 40 uM after 48 hrs by MTT assay; type: functional, cell-based; outline: as §1
[5] = test system: MCF7; test: Antiproliferative activity against human MCF7 cells after 48 hrs by MTT assay; type: functional, cell-based; conditions: MCF7, 48 h
Outline: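 Cells were grown in RPMI 1640 with 10% FBS, penicillin and streptomycin at 37 °C in 5% CO2 and seeded at 5000 cells/well. Compounds (50, 25, 12.5, 6.25, 3.12, 1.56 μM; final DMSO 0.5%) were added 24 h later and incubated 48 h. MTT was added for 4 h, cells lysed in SDS/isopropanol/HCl, and A570 read. Runs were triplicate, with doxorubicin as positive control. IC50 came from means ± SEM.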

IC50 [5] | Structure (SMILES) | Activity [1] | inhibition [2] | Activity [3] | inhibition [4]
– | C/C1=C\[C@@H](C)C/C=C/[C@H]2[C@H](O)[C@@]3(C)O[C@@]4(CC(=O)c5ccccc5N)NC(=O)[C@]2(C(=O)CC[C@H](O)C1=O)[C@H]4[C@@H]3C | inactive | Active | inactive | –
– | C/C1=C\[C@H]2C=C(CO)[C@@H](C)[C@H]3[C@H](CC(C)C)NC(=O)[C@]32C(=O)CCC(=O)[C@@H](O)CC1 | inactive | Active | inactive | –
– | C/C1=C\[C@H]2C=C(CO)[C@@H](C)[C@H]3[C@H](CC(C)C)NC(=O)[C@]32C(=O)CCC(=O)[C@H](O)CC1 | inactive | – | inactive | Active
– | C/C1=C\[C@H]2C=C(CO)[C@@H](C)[C@H]3[C@H](CC(C)C)NC(=O)[C@]32C(=O)CC[C@@H](O)C(=O)CC1 | inactive | Active | inactive | –
– | C/C1=C\[C@H]2C=C(CO)[C@@H](C)[C@H]3[C@H](CC(C)C)NC(=O)[C@]32C(=O)CC[C@H](O)C(=O)CC1 | inactive | Active | inactive | –
– | C/C1=C\[C@@H](C)C/C=C/[C@H]2[C@@H]3O[C@]3(C)[C@@H](C)[C@H]3[C@H](C(O)c4c[nH]c5ccccc45)NC(=O)[C@]32C(=O)CC[C@H](O)C1=O (stereo in doubt; 5) | inactive | Active | inactive | –
– | C/C1=C\[C@@H](C)C/C=C/[C@H]2[C@@H]3O[C@]3(C)[C@@H](C)[C@H]3[C@H](C(O)c4c[nH]c5ccccc45)NC(=O)[C@]32C(=O)CC[C@H](O)C1=O (stereo in doubt; 6) | inactive | Active | inactive | Active
– | C=C1[C@@H](C)[C@H]2[C@H](C(OC)c3c[nH]c4ccccc34)NC(=O)[C@]23C(=O)CC[C@H](O)C(=O)/C(C)=C/[C@@H](C)C/C=C/[C@H]3[C@@H]1O (stereo in doubt; 7) | inactive | Active | inactive | Active
20.7 µM | C=C1[C@@H](C)[C@H]2[C@H](C(OC)c3c[nH]c4ccccc34)NC(=O)[C@]23C(=O)CC[C@H](O)C(=O)/C(C)=C/[C@@H](C)C/C=C/[C@H]3[C@@H]1O (stereo in doubt; 8) [listing 1 of 2 here] | – | – | – | –
– | C=C1[C@@H](C)[C@H]2[C@H](C(OC)c3c[nH]c4ccccc34)NC(=O)[C@]23C(=O)CC[C@H](O)C(=O)/C(C)=C/[C@@H](C)C/C=C/[C@H]3[C@@H]1O (stereo in doubt; 8) [listing 2 of 2 here] | inactive | Active | inactive | Active
– | COC(c1c[nH]c2ccccc12)[C@@H]1NC(=O)[C@@]23C(=O)CC[C@H](O)C(=O)/C(C)=C/[C@@H](C)C/C=C/[C@H]2[C@H](O)C(C)=C(C)[C@@H]13 (stereo in doubt; 9) | inactive | Active | inactive | Active
– | COC(c1c[nH]c2ccccc12)[C@@H]1NC(=O)[C@@]23C(=O)CC[C@H](O)C(=O)/C(C)=C/[C@@H](C)C/C=C/[C@H]2[C@H](O)C(C)=C(C)[C@@H]13 (stereo in doubt; 10) | inactive | – | inactive | Active
27.9 µM | C/C1=C\[C@@H](C)C/C=C/[C@H]2[C@H](O)[C@@]3(C)O[C@@]4(CC56OC5Nc5ccccc56)NC(=O)[C@]2(C(=O)CC[C@H](O)C1=O)[C@H]4[C@@H]3C (stereo in doubt; 11) [listing 1 of 2 here] | – | – | – | –
– | C/C1=C\[C@@H](C)C/C=C/[C@H]2[C@H](O)[C@@]3(C)O[C@@]4(CC56OC5Nc5ccccc56)NC(=O)[C@]2(C(=O)CC[C@H](O)C1=O)[C@H]4[C@@H]3C (stereo in doubt; 11) [listing 2 of 2 here] | inactive | – | inactive | –
– | C/C1=C\[C@@H](C)C/C=C/[C@H]2[C@H](O)[C@@]3(C)O[C@@]4(CC56OC5Nc5ccccc56)NC(=O)[C@]2(C(=O)CC[C@H](O)C1=O)[C@H]4[C@@H]3C (stereo in doubt; 12) | inactive | Active | inactive | –
